Assay outcomes from PubChem.
FN deposit inh – fibronectin deposition inhibition | actives 0.086% (n = 350,000) | AH1F fibroblasts, Alexa488-fibronectin deposition fluorescence, overnight | AID 743247 | inhibition, % at 12.6 µM;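 active = mean inhibition across replicates of 30% or more, regardless of how many single replicates reach that level; inconclusive = mean under 30% yet at least half of replicates reach 30%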
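Material: AH1F fibroblasts assembling fluorescent fibronectin matrix; amount: 10000 AH1F cells/well; medium: DMEM, 2% serum; reagent: Alexa488-fibronectin, 24 nM final in well; dosing: single compound dose, delivered by pin transfer; incubation: 1 h adhesion, overnight exposure; detection: fluorescence after three HBSS washes, excitation 485 nm, emission 525 nm; measure: fibronectin deposition inhibition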
RAD54 inh – RAD54 (human) branch migration inhibition | RAD54 Holliday junction branch migration, FAM/BHQ fluorescence | actives 0.14% (n = 360,000) | AID 602329 | inhibition, % at 10.4 µM | Q92698;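 active = mean normalized replicate activity at least 40 and at least half of replicates scoring 40 or more; inconclusive = only one of the two criteria met; inactive = mean below 40 and under half of replicates reaching 40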;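 note: inhibitors cause a drop in the FAM fluorescence signal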
Target sequence (Q92698 whole entry, looked up): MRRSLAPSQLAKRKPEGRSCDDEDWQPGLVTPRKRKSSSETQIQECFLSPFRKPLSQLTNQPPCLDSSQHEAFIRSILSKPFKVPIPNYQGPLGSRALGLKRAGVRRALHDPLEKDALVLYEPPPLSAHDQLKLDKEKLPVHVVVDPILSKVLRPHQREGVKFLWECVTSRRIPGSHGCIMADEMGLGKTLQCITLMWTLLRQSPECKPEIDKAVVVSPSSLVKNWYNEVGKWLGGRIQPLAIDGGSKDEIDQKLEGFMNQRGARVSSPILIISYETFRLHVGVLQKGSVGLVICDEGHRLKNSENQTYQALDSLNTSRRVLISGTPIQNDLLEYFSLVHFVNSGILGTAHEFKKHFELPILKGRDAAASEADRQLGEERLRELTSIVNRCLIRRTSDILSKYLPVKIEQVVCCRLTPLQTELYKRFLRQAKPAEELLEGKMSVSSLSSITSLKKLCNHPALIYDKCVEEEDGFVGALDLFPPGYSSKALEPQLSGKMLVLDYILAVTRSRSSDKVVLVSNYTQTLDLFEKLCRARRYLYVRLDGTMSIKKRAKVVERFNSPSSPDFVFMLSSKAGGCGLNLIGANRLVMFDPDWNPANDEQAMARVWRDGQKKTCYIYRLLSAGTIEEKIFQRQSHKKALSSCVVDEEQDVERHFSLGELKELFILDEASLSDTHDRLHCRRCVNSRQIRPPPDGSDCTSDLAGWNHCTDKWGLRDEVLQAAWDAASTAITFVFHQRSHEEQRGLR
RAD52 inh – inhibitors of human RAD52 DNA annealing; recombinant RAD52 DNA annealing, FRET fluorescence; inhibition, % at 18.7 µM; actives 0.46% (n = 360,000); AID 651710;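 active = every replicate showing at least 50% inhibition; inconclusive = mean inhibition at least 50% but not in every replicate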
PAX8 inh HTS – lowers PAX8-driven luciferase in RMG-I cells. RMG-I TPO-luciferase reporter, SteadyGlo, 24 h. inhibition, % at 12.6 µM. actives 1.2% (n = 360,000). AID 652154;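 active = mean replicate inhibition at least 60% with every replicate also reaching 60%; inconclusive = only one of the two criteria is met; inactive = mean below 60% and not all replicates reaching 60%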;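 note: luciferase light reporting Pax8 driven TPO promoter activity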
DNA binding – counter-screen for Rad54 inhibitors: DNA binding compounds | shares compounds with RAD54 inh | Acridine orange-DNA displacement, fluorescence polarization, 20 min | AC50, µM (titrated, usually from 35 µM) | actives 8% (n = 460);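 active = signal drop giving an AC50 within twice the top valid tested concentration of each sample, actives reach about 35 µM in these data; inactive = activity opposite to expected, plus the rest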;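 note: polarization loss reports compound binding to salmon sperm DNA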
DNA binder FP – DNA binding artifact in RAD52 counter-screen. shares compounds with RAD52 inh. Salmon sperm DNA/acridine orange FP displacement. AC50, µM. actives 8% (n = 1,000). AID 652128;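 active = fitted half-maximal concentration for signal loss at or below twice the highest dose tested, in every separate run, actives reach about 64 µM in these data; inconclusive = runs disagree, or flat partial signal loss, or poor fit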
Of the large screens only hits and unclear results are named; the others gave an inactive call (follow-up assays come after a bar, where shown). This is a sample that favours compounds with a hit; in the whole collection about 1.3% have one here.

CC(C)C[C@H]1COc2cc(Br)ccc2S(=O)(=O)N1Cc1ccc(Cl)cc1	none (no result: RAD54 inh)
CCN1CCCC1CNC(=O)c1ccc2c(c1)NC(=O)/C(=C\c1ccc(OC)c(OC)c1)S2 (centres undefined)	RAD54 inh 68.9, RAD52 inh 72.9 | DNA binding inactive | DNA binder FP inactive
CN1CCCC1CCNc1ccc2c(=O)c3ccccc3oc2c1 (centres undefined)	RAD54 inh 92.1 | DNA binding inactive
C/[N+]([O-])=C1\Cc2ccccc2C1=O	none (no result: FN deposit inh, RAD52 inh, PAX8 inh HTS)
COC(=O)[C@@]12C[C@@H](CC(=O)NCc3ccc(OC)c(OC)c3)C(=O)N(Cc3ccccc3)C1=CCC(C)(C)C2	none (no result: RAD54 inh)
CCOC(=O)C1CCCN(C(=O)c2cc(-c3ccc(F)cc3)nc3ccccc23)C1 (centres undefined)	none (no result: FN deposit inh)
CC(C)N=c1scc(-c2cccs2)n1/N=C/c1ccc(O)c(O)c1O	none (no result: RAD54 inh, RAD52 inh)
CCN(CC)CCCNc1nc2cc(OC)c(OC)cc2c2nc(-c3cccnc3)nn12	RAD54 inh 114.6 (no result: RAD52 inh) | DNA binding inactive
CCN(CC)CCCNC(=O)c1cc2c(-c3cccc(OC)c3)nn(C)c2s1	RAD54 inh 72.7, RAD52 inh 91.5 | DNA binding inactive | DNA binder FP inactive
CN1CCN(c2nc(-c3cccc([N+](=O)[O-])c3)nc3ccccc23)CC1	RAD54 inh 74.6 | DNA binding inactive | DNA binder FP inactive
CCc1nc(Nc2ccncc2)c2oc3ccccc3c2n1	RAD54 inh 65.8 (no result: FN deposit inh, RAD52 inh, PAX8 inh HTS) | DNA binding inactive
Cc1cccc(OCCCC(=O)NCCc2ccccc2)c1	none (no result: RAD54 inh)
COc1cc(-c2cnc3c(NC=O)cc(-c4cccc(C(=O)NCCN(C)C)c4)cn23)cc(OC)c1OC	RAD54 inh 101.5, RAD52 inh 93.2 | DNA binding inactive | DNA binder FP inactive
CCN1CCCC1CNC(=O)c1cc2c(-c3cccc(OC)c3)nn(C)c2s1 (centres undefined)	RAD54 inh 50.4 (no result: RAD52 inh) | DNA binding inactive
O=C(COC(=O)c1cc(=O)c2ccccc2o1)Nc1c(F)c(F)c(F)c(F)c1F	none
COc1ccc(OC)c(Nc2nc(NCCCN(C)C)nc(N)c2[N+](=O)[O-])c1	RAD54 inh 74.0, RAD52 inh 95.0 | DNA binding inactive | DNA binder FP inactive
CCN(CC)CCn1c2ccccc2c2nc3ccc([N+](=O)[O-])cc3cc21	RAD54 inh inconclusive | DNA binding inactive
O=C(COc1ccc2c(c1)oc(=O)c1ccccc12)NCCCN1CCOCC1	RAD54 inh inconclusive | DNA binding inactive
COc1cc(OC)cc(C(=O)NNC(=O)c2cc3ccccc3cc2O)c1	none
CCN(CC)CCCNc1nc2cc(OC)c(OC)cc2c2nc(-c3ccccc3)nn12	RAD54 inh 106.0 (no result: RAD52 inh) | DNA binding inactive
CCN(CC)CCCNC(=O)C1CCN(c2ncnc3c2sc2cccc(F)c23)CC1	RAD54 inh 53.5 | DNA binding inactive
CCCCN(CC)CCCNC(=O)c1cc2c(-c3ccc(OC)c(OC)c3)nn(C)c2s1	RAD54 inh 91.0, RAD52 inh 93.7 | DNA binding inactive | DNA binder FP inactive
CN(C)Cc1nc2c(c(=O)[nH]1)C(C)(C)Cc1ccccc1-2	none (no result: FN deposit inh, RAD52 inh, PAX8 inh HTS)
Cc1ccc(OCC(=O)Nc2cccc(-c3nnc(-c4ccccc4)o3)c2)c(C)c1	RAD54 inh inconclusive (no result: RAD52 inh, PAX8 inh HTS) | DNA binding inactive
O=C(C1CCC1)N1CC(=O)N2[C@@H](CO)[C@H](c3ccc(Br)cc3)[C@@H]2C1	none (no result: RAD54 inh)
CC(C)NC1CCC(Nc2ccnc3cc(Cl)ccc23)CC1 (centres undefined)	RAD54 inh inconclusive | DNA binding inactive
CCN(CC)CCCNc1nc(-c2ccccc2)nc2ccccc12	RAD54 inh 85.0 (no result: RAD52 inh, PAX8 inh HTS) | DNA binding inactive
COc1ccc(N2C(=O)CSC23CCCCC3)cc1	RAD54 inh inconclusive (no result: RAD52 inh) | DNA binding inactive
Cc1ccc(-c2cc(C(=O)N/N=C/c3ccccc3O)n[nH]2)o1	none
C[C@@H]1CN([C@@H](C)CO)C(=O)Cc2cc(NC(=O)Nc3cccc4ccccc34)ccc2O[C@@H]1CN(C)S(=O)(=O)c1cn(C)cn1	none
N#C/C(=C(/O)c1ccc(-c2cccc([N+](=O)[O-])c2)o1)c1nc2ccccc2s1	none (no result: RAD54 inh)
CCN1CCN(CC(=O)N2N=C(c3cccs3)CC2c2ccc(OC)c(OC)c2)C(=O)C1=O (centres undefined)	none
Cc1nc2[nH]c(=O)n(O)c(=O)c2s1	none (no result: FN deposit inh, RAD54 inh)
CCc1noc(C)c1C(=O)Nc1cc(S(=O)(=O)N(CC)CC)ccc1N1CCCC1	none
C/C=C/c1ccc([C@H]2[C@@H](CO)N(C(=O)C3CCCC3)C23CN(S(C)(=O)=O)C3)cc1	none (no result: RAD54 inh, PAX8 inh HTS)
Cc1cccc(-n2c(=O)[nH]c3c(C(N)=O)nc(-c4ccccc4Cl)nc32)c1	none
Cc1ccc(S(=O)(=O)NC(=O)C2(C)CCN2C(=O)c2ccccc2CCc2ccccc2)cc1 (centres undefined)	none (no result: FN deposit inh)
O=C(Nc1ccc(C(F)(F)F)cc1)Nc1ccc2c(c1)[C@H]1C[C@H](CC(=O)N3CCc4ccccc4C3)O[C@@H](CO)[C@H]1O2	none
CC1C(=O)N(Cc2cn(CCC3OCCCO3)nn2)CCS(=O)(=O)N1Cc1ccc(-c2cccc(N(C)C)c2)cc1 (centres undefined)	none
CNC[C@H](O)c1ccc(O)c(O)c1	none
NCC[C@@H]1CC[C@@H](NS(=O)(=O)c2ccc(Cl)cc2)[C@H](CO)O1	none
COc1cc2nc(N(C)C)nc(N)c2cc1OC	RAD54 inh 94.3 (no result: FN deposit inh, RAD52 inh, PAX8 inh HTS) | DNA binding inactive
COc1cc2nc(NCCCN3CCN(C)CC3)n3nc(-c4ccccc4)nc3c2cc1OC	RAD54 inh 102.2 (no result: RAD52 inh, PAX8 inh HTS) | DNA binding inactive
CCS(=O)(=O)c1ccc(OC)c(N=Nc2ccc(O)c3ncccc23)c1	none (no result: RAD54 inh)
COc1cccc(-c2nn(C)c3sc(C(=O)NCc4ccco4)cc23)c1	none (no result: RAD52 inh)
Cc1c(/C=C(\C#N)C(=O)NCc2ccccc2)cc(C#N)n1C	none
Oc1ccc(Nc2nc(N3CCCC3)c3ccccc3n2)cc1	RAD54 inh 59.7, RAD52 inh 67.2 (no result: PAX8 inh HTS) | DNA binding inactive | DNA binder FP inactive
COc1cccc(S(=O)(=O)N2CCCCN3[C@H](C2)[C@@H](c2ccc(C#CCC(C)C)cc2)[C@@H]3CO)c1	none
CC(CCCN1CCCC1)Nc1ccnc2cc(Cl)ccc12 (centres undefined)	RAD54 inh 55.1, RAD52 inh 51.0 (no result: FN deposit inh) | DNA binding inactive
O=c1c2ccccc2oc2cc(NCCCN3CCOCC3)ccc12	RAD54 inh 66.1 | DNA binding inactive
O=c1c2ccccc2oc2ccc(NCCCN3CCOCC3)cc12	RAD54 inh inconclusive | DNA binding inactive
COc1ccc(-c2cc(NC=O)c3ncc(-c4cccc(C(=O)NCCN(C)C)c4)n3c2)cn1	RAD54 inh 94.6, RAD52 inh 81.0 (no result: FN deposit inh) | DNA binding inactive | DNA binder FP inactive
CCCCN(C)CCNC(=O)c1cc2c(-c3cccc(OC)c3)nn(C)c2s1	RAD54 inh 72.5, RAD52 inh 65.2 | DNA binding inactive
C=COCCn1c(=N)n(CCC)c2ccccc21	none (no result: FN deposit inh, RAD52 inh, PAX8 inh HTS)
CC(=O)c1ccc(C(=O)N2CCCC(Nc3ccc(C(C)C)cc3)C2)s1 (centres undefined)	none
